HKDC1 inh: inhibitors of human hexokinase HKDC1 | inhibition, % at 20 µM | actives 0.16% (n = 340,000) | recombinant HKDC1, G6PDH/diaphorase resazurin coupled fluorescence | AID 493160 | Q2TB90;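 active = inhibition above about 35% when tested at 20 µM, limit read from the data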;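 note: plate controls were DMSO wells with enzyme for no effect and DMSO wells lacking enzyme for full effect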
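Assay system: in-house recombinant HK5 (HKDC1) enzyme. Input: HKDC1 at 5 µg/mL. Medium: Tris pH 8.0 buffer with MgCl2, Tween-20, BSA, BME. Dosing: single 20 µM dose. Schedule: 90 min reaction incubation at room temperature, dark. Signal: resazurin-to-resorufin fluorescence via G6PDH and diaphorase coupling, 525/613 nm. Controls: DMSO-enzyme wells negative, buffer-substituted wells positive.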
CTSL1 counter: cathepsin L1 inhibition, PFM18AAP counter-screen | recombinant F. hepatica cathepsin L1, Z-Leu-Arg-MCA fluorescence | inhibition, % at 5.96 µM | actives 0.49% (n = 300,000);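 active = inhibition above the mean of all tested compounds plus 3 SD, set per screening campaign, cut at about 17% in these data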;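 note: 0% = plate median of test compound wells and 100% = 1 µM Z-Phe-Ala-diazomethylketone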
TDP2 inh: blocks human TDP2 phosphodiesterase activity; O95551; actives 0.34% (n = 370,000); recombinant TDP2, T5PNP hydrolysis, p-nitrophenol absorbance 415 nm; inhibition, % at 12.8 µM;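 active = inhibition above the mean of all tested compounds plus 3 SD, set per campaign, cut at about 25% in these data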;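 note: 0% = DMSO with enzyme and 100% = buffer with substrate but no TDP2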
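Assay system: Recombinant human TDP2 | Quantity: 120 nM TDP2 per well | Incubation: 2 h at 37 °C | Signal: Epi absorbance | Evaluation: Percent inhibition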
PAD4 FP inh: PAD4 (human) enzyme inhibition | Q9UM07 | recombinant PAD4, RCA probe fluorescence polarization | inhibition, % at 6.36 µM | actives 0.41% (n = 330,000) | AID 485272;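 active = percent inhibition above a cutoff equal to the mean of all tested compounds plus 3 SD, cut at about 15% in these data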;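 note: 0% = PAD4 with RCA probe and DMSO and 100% = probe without PAD4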
UCH37 DUB inh: human UCH37 deubiquitinating enzyme inhibition; AID 588478; Q9Y5K5; actives 0.33% (n = 330,000); purified proteasome/UCH37, Ub-AMC cleavage fluorescence; inhibition, % (test concentration not listed);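 active = mean inhibition over replicate wells above about 20%, limit read from the data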;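 note: 0% = compound-free wells with enzyme and 100% = wells lacking proteasome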
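Schedule: 30 min plus 25 min, room temperature / Material: human UCH37 within purified proteasomes / Technique: AMC fluorescence intensity at 355/460 nm / Buffer or medium: pH 7.4 Tris-HCl (50 mM) with ovalbumin, ATP-MgCl2, DTT / Controls: wells without proteasome as full block, compound-free enzyme plus substrate as uninhibited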
GSTO1 counter: GSTO1 inhibition, counter-screen for RBBP9 inhibitors; recombinant GSTO1, activity-based probe fluorescence polarization; inhibition, % at 5.96 µM; actives 1.1% (n = 300,000); P78417;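 active = inhibition above the campaign mean inhibition plus 3 SD, cut at about 35% in these data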;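 note: 0% = GSTO1-1 with DMSO and 100% = wells lacking GSTO1-1 enzyme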
Target sequence (P78417 whole entry, looked up): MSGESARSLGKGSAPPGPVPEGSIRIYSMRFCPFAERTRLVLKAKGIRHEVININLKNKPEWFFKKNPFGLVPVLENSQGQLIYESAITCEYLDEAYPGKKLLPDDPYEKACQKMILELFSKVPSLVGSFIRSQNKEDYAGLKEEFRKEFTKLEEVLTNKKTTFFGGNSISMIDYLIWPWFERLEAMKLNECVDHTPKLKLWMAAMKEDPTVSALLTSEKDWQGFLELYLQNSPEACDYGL
PAD4 FP conf: PAD4 (human) inhibition, confirmed | shares compounds with PAD4 FP inh | recombinant PAD4, RCA probe fluorescence polarization | inhibition, % at 6.36 µM | actives 28% (n = 1,200) | AID 488796;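 active = mean inhibition across replicates above the hit cutoff set by the earlier primary screen, cut at about 15% in these data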;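 note: inhibitors block active-site labeling by the probe so polarization falls; 0% = PAD4 with probe and DMSO and 100% = probe without PAD4 enzyme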
An asterisk follows results filed as active. Rows were chosen to be rich in hits. Some 1.6% of all compounds tested hit in one or more screens of this group.

Screening O=C1CCCC(O)=C1N=Nc1ccc(C(=O)O)cc1 returned HKDC1 inh 6, CTSL1 counter 3, TDP2 inh -13, PAD4 FP inh 4, UCH37 DUB inh 19 and GSTO1 counter 29.
Screening S=C(NCc1ccco1)Nc1cccc(Cl)c1 returned HKDC1 inh 1, CTSL1 counter 7, TDP2 inh -10, PAD4 FP inh 163*, UCH37 DUB inh 3, GSTO1 counter 4 and PAD4 FP conf 0.
Screening Cn1c(N)c(C(=O)COC(=O)COc2ccc(Br)cc2)c(=O)n(C)c1=O returned HKDC1 inh -3, TDP2 inh -3, PAD4 FP inh 171*, UCH37 DUB inh 1 and PAD4 FP conf 8.
`Cc1ccc(CNC(=O)c2ccc(C)c(S(=O)(=O)N3CCCCC3)c2)cc1` gave HKDC1 inh -4, TDP2 inh -5, PAD4 FP inh 105*, UCH37 DUB inh 0 and PAD4 FP conf 10.
`O=C(CC1Nc2cccc3cccc(c23)NC1=O)Nc1ccc(F)cc1` (centres undefined) gave HKDC1 inh 4, CTSL1 counter 4, TDP2 inh 5, PAD4 FP inh 59*, UCH37 DUB inh -3, GSTO1 counter 26 and PAD4 FP conf 3.
For O=C(NCc1ccccn1)Nc1ccccc1C(F)(F)F the results were HKDC1 inh -8, CTSL1 counter 2, TDP2 inh 0, PAD4 FP inh 35*, UCH37 DUB inh 0, GSTO1 counter 2 and PAD4 FP conf 6.
For COc1ccc2nc(C)cc(SCC(=O)NN=Cc3cccc4ccccc34)c2c1 the results were UCH37 DUB inh -4.
`CN(C)C(=O)CSc1nnc2sc3ccccc3n12` gave HKDC1 inh -5, CTSL1 counter -2, TDP2 inh 0, PAD4 FP inh -1, UCH37 DUB inh 7 and GSTO1 counter 4.
For NC(=S)NN=Cc1ccc(C=NNC(N)=S)cc1 the results were UCH37 DUB inh -5.
Screening N#CCCN(Cc1ccccc1)C(=O)c1cccs1 returned HKDC1 inh -1, CTSL1 counter -2, TDP2 inh -1, PAD4 FP inh 31*, UCH37 DUB inh -2, GSTO1 counter -1 and PAD4 FP conf 8.
For NC(=O)Nc1ccc(C(=O)OCC(=O)N(Cc2ccccc2)C2CCS(=O)(=O)C2)cc1 (centres undefined) the results were HKDC1 inh -4, CTSL1 counter 6, TDP2 inh -1, PAD4 FP inh -1, UCH37 DUB inh 2 and GSTO1 counter 1.
For CC(=O)c1cccc(OCc2cc(C(=O)N3CCSCC3)no2)c1 the results were HKDC1 inh -5, CTSL1 counter 0, TDP2 inh -19, PAD4 FP inh 35*, UCH37 DUB inh 2, GSTO1 counter -1 and PAD4 FP conf 6.
For CCc1nnc(NN=Cc2ccccc2Cl)n1N the results were UCH37 DUB inh 8.
`Cc1ccc(-c2nn(-c3ccccc3)cc2/C=C2\SC(=S)N(CC(=O)O)C2=O)cc1` gave HKDC1 inh -9, CTSL1 counter 1, TDP2 inh -4, PAD4 FP inh 15*, UCH37 DUB inh 21*, GSTO1 counter -4 and PAD4 FP conf 3.
Screening Cc1ccc(C2=NN=C(NC(=O)CSc3nnc4c5ccccc5n(C)c4n3)SC2)cc1 returned HKDC1 inh -29, CTSL1 counter 10, PAD4 FP inh 23*, UCH37 DUB inh 2, GSTO1 counter 0 and PAD4 FP conf 37*.
CC1=NN(c2ccc(C(=O)O)c(N)c2)C(=O)C1 was read as HKDC1 inh -2, CTSL1 counter 6, TDP2 inh 15, PAD4 FP inh 25*, UCH37 DUB inh 6, GSTO1 counter 63* and PAD4 FP conf 17*.

Source: PubChem
